Experimental data taken from ChEMBL document CHEMBL4024804 (J Med Chem, 2018).
The source made the active and inactive calls. The calls are words filed in the database; no cut-off is given here.

How the values were obtained:
M14 = assay: Cytotoxicity against human M14 cells after 72 hrs by MTS assay; type: functional, cell-based; settings: M14, 72 h
In short: (§1)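 Melanoma cells grown in DMEM with 10% FBS and seeded at 1800–3500 cells per well, then incubated overnight. Cells treated for 72 h with 10 concentrations from 0.03 nM to 1 μM, with DMSO vehicle, in four replicates. MTS added for at least 1 h at 37 °C and absorbance read at 490 nm. IC50 obtained by nonlinear regression.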

A-375 [1] = assay: Antimigratory activity in human A375 cells after 22 hrs by wound healing assay; type: functional, cell-based
In short: (§2)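 A375 and RPMI7951 monolayers seeded overnight (200 000 cells/well, triplicate), scratched with a pipet tip, washed, then given medium with 5 or 25 nM compound; untreated control wells. Imaged at 0 h and at 18 h (RPMI7951) or 22 h (A375); wound channel area measured and percent closure calculated. Dunnett's test versus control.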

Tubulin (Sus scrofa) = assay: Inhibition of tubulin (porcine brain) polymerization measured every min for 50 mins
[2] = Resistance index, ratio of IC50 for human PC3-TxR cells to IC50 for human PC3 cells; type: functional
In short: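 Cells were treated 72 h with 10 concentrations from 0.03 nM to 1 μM, four replicates, A490 read. IC50 by nonlinear regression. RI = IC50 resistant / IC50 parental.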

RPMI-7951 [3] = assay: Cytotoxicity against human RPMI7951 cells after 72 hrs by MTS assay; type: functional, cell-based; settings: RPMI-7951, 72 h; in short: as §1
A-375 [4] = assay: Induction of apoptosis in human A375 cells xenografted in nude mouse assessed as increase in cleaved caspase-3 levels at 15 mg/kg, ip administered every other day for 2 weeks by immunohistochemical analysis; type: functional, organism-based
In short: (§3)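 Formalin-fixed, paraffin-embedded A375 xenograft tumors from mice dosed ip every other day (2:1 PEG300/PBS). Serial sections immunostained with rabbit anti-cleaved caspase 3 antibody by the ABC-DAB method.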

[5] = Acute toxicity in nude mouse administered as qd for 5 days; settings: in vivo
In short: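 Nude mice, 6–8 weeks old; compound formulated in PEG300 and given as five continuous daily administrations, then monitored for acute toxicity. A single-dose acute MTD was estimated first.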

RPMI-7951 [6] = assay: Antimigratory activity in human RPMI7951 cells assessed as wound closure at 5 nM after 18 hrs (reference value: 71.8 +/- 1.8%); type: functional
RPMI-7951 [7] = assay: Antimigratory activity in human RPMI7951 cells assessed as wound closure at 25 nM after 18 hrs (reference value: 71.8 +/- 1.8%); type: functional
A-375 [8] = assay: Antitumor activity against human A375 cells xenografted in nude mouse assessed as tumor growth inhibition at 15 mg/kg, ip administered every other day for 2 weeks relative to control; type: functional; settings: A-375, ip, 336 h, read-out: TGI
In short: (§4)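 Nude mice 6–8 weeks old; 2 × 10^6 A375 cells in FBS-free medium with Matrigel injected sc into dorsal flank. At about 100 mm3 mice were randomized, n = 8. Drug in 2:1 PEG300/PBS given ip every other day. Volume measured by caliper three times weekly (a × b2 × 0.5).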

A-375 [9] = assay: Antimigratory activity in human A375 cells assessed as wound closure at 5 nM after 22 hrs (reference value: 60.7 +/- […]); type: functional
RPMI-7951 [10] = assay: Antimigratory activity in human RPMI7951 cells after 18 hrs by wound healing assay; type: functional, cell-based; in short: as §2
A-375 [11] = assay: Antitumor activity against human A375 cells xenografted in nude mouse assessed as tumor growth inhibition at 30 mg/kg, ip administered every other day for 2 weeks relative to control; type: functional; settings: A-375, ip, 336 h, read-out: TGI; in short: as §4
[12] = Cytotoxicity against human DU145-TxR cells after 72 hrs by MTS assay; type: functional, cell-based
In short: (§5)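 Cells treated 72 h at 10 concentrations, 0.03 nM–1 μM, n = 4. MTS read at 490 nm; IC50 by nonlinear regression. RI = resistant IC50 / parental IC50.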

PC-3 = assay: Cytotoxicity against human PC3 cells after 72 hrs by MTS assay; type: functional, cell-based; settings: PC-3, 72 h; in short: as §5
A-375 [13] = assay: Antitumor activity against human A375 cells xenografted in nude mouse assessed as decrease in tumor weight at 30 mg/kg, ip administered every other day for 2 weeks; type: functional, organism-based; settings: 30 mg/kg
In short: (§6)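 Nude mice (6–8 weeks) injected subcutaneously in dorsal flank with 2 × 10^6 A375 cells in Matrigel. At ~100 mm3, randomized (n = 8). Compound given ip every other day in 2:1 PEG300/PBS; vehicle equal parts PEG300/PBS. Tumors weighed at sacrifice; mean ± SEM, ANOVA with Dunnett's test versus vehicle.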

A-375 [14] = assay: Antitumor activity against human A375 cells xenografted in nude mouse assessed as decrease in tumor weight at 15 mg/kg, ip administered every other day for 2 weeks; type: functional, organism-based; in short: as §6
A-375 [15] = assay: Induction of morphological changes in human A375 cells xenografted in nude mouse assessed as less microvessel density at 15 mg/kg, ip administered every other day for 2 weeks by immunohistochemical analysis; type: functional, organism-based
A-375 [16] = assay: Cytotoxicity against human A375 cells after 72 hrs by MTS assay; type: functional, cell-based; settings: A-375, 72 h; in short: as §1
[17] = Resistance index, ratio of IC50 for human DU145-TxR cells to IC50 for human DU145 cells; type: functional; in short: as §5
[18] = Antitumor activity against human PC3-TxR cells xenografted in nude mouse assessed as tumor growth inhibition at 30 mg/kg, ip administered every other day for 3 weeks; type: functional; settings: 504 h, read-out: TGI
In short: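 Nude mice 6–8 weeks old; 2.5 × 10^6 PC-3/TxR cells with Matrigel injected sc into dorsal flank. […] At about 100 mm3 mice were randomized, n = 7. Drug in 2:1 PEG300/PBS given ip every other day. Caliper volume a × b2 × 0.5. TGI computed from start and end mean volumes relative to the vehicle group.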

A-375 [19] = assay: Induction of apoptosis in human A375 cells xenografted in nude mouse assessed as increase in cleaved caspase-3 levels at 30 mg/kg, ip administered every other day for 2 weeks by immunohistochemical analysis; type: functional, organism-based; in short: as §3
[20] = Cytotoxicity against human PC3-TxR cells after 72 hrs by MTS assay; type: functional, cell-based; in short: as §5
DU-145 = assay: Cytotoxicity against human DU145 cells after 72 hrs by MTS assay; type: functional, cell-based; settings: DU-145, 72 h; in short: as §5
A-375 [21] = assay: Induction of morphological changes in human A375 cells xenografted in nude mouse assessed as less microvessel density at 30 mg/kg, ip administered every other day for 2 weeks by immunohistochemical analysis; type: functional, organism-based
A-375 [22] = assay: Antimigratory activity in human A375 cells assessed as wound closure at 25 nM after 22 hrs (reference value: 60.7 +/- […]); type: functional
Liver = assay: Half life in human liver microsomes by UPLC-MS analysis; type: ADME, microsome
In short: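 Compound at 10 mM in DMSO diluted into human liver microsomes (0.6381 mg/mL protein) in 0.1 M potassium phosphate pH 7.4 with EDTA. NADPH regenerating system added, incubated at 37 °C for 0–4 h in triplicate. Quenched with cold acetonitrile containing warfarin as internal standard, analysed by UPLC–MS SIR. ke from log-linear regression; t1/2 = ln 2/ke.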

Homo sapiens [23] = organism: Homo sapiens; assay: Inhibition of tubulin polymerization in human WM164 cells assessed as increase in cytoplasmic soluble tubulin levels at 100 nM after 18 hrs using DAPI by immunofluorescence-based confocal microscopic method; type: cell-based
In short: (§7)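 WM164 cells on glass coverslips (125 000 cells/well), incubated overnight, treated 18 h with 100 nM compound or DMSO vehicle. Stained with anti-α-tubulin and Alexa Fluor 647 anti-mouse IgG, mounted in DAPI-containing medium, and imaged by confocal microscopy.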

Homo sapiens [24] = organism: Homo sapiens; assay: Inhibition of tubulin polymerization in human WM164 cells assessed as decrease in polymeric tubulin filaments at 100 nM after 18 hrs using DAPI by immunofluorescence-based confocal microscopic method; type: cell-based; in short: as §7
Homo sapiens [25] = organism: Homo sapiens; assay: Inhibition of tubulin polymerization in human WM164 cells assessed as fragmentation of microtubules at 100 nM after 18 hrs using DAPI by immunofluorescence-based confocal microscopic method; type: cell-based; in short: as §7

What does the source list for `COc1ccc2c(c1)CCCN2c1nc(Cl)nc2ncccc12`?
IC50 (M14): 5.5 nM; Activity (A-375 [1]): Dose-dependent effect; inhibition (Tubulin (Sus scrofa)): Dose-dependent effect; Ratio IC50 [2]: 0.7; IC50 (RPMI-7951 [3]): 8.2 nM; Activity (A-375 [4]): Active; MTD at 120 h [5]: 50 mg/kg; Activity (RPMI-7951 [6]): 46.4%; Activity (RPMI-7951 [7]): 25.5%; inhibition in vivo at 15 mg/kg (A-375 [8]): 57.1%; Activity (A-375 [9]): 36.4%; Activity (RPMI-7951 [10]): Dose-dependent effect; inhibition in vivo at 30 mg/kg (A-375 [11]): 72.3%; IC50 [12]: 19.9 nM; IC50 (PC-3): 12.7 nM; Activity (A-375 [13]): Active; Activity (A-375 [14]): Active; Activity (A-375 [15]): Active; IC50 (A-375 [16]): 5.6 nM; Ratio IC50 [17]: 1.1; inhibition in vivo at 30 mg/kg [18]: 55.6%; Activity (A-375 [19]): Active; IC50 [20]: 8.7 nM; IC50 (DU-145): 18.3 nM; Activity (A-375 [21]): Active; Activity (A-375 [22]): 16.9%; t1/2 (Liver): 84 min; inhibition (Homo sapiens [23]): Active; inhibition (Homo sapiens [24]): Active; inhibition (Homo sapiens [25]): Active
